Source: ChEMBL document CHEMBL3588747, “Virtual High-Throughput Screening To Identify Novel Activin Antagonists” (J Med Chem, 2015)
The source made the active and inactive calls. No cut-off for these calls is given here.

Columns and labels:
Inhibin beta A chain = molecular target: T1, Inhibin beta A chain (Mus musculus, UniProt Q04998); assay: Antagonist activity at activin A in mouse LbetaT2 cells transfected with -338 promoter region of FSHbeta gene conjugated to luciferase reporter assessed as inhibition of FSHbeta promoter activation by luciferase assay; assay type: cell-based
T1 sequence (Q04998 whole entry): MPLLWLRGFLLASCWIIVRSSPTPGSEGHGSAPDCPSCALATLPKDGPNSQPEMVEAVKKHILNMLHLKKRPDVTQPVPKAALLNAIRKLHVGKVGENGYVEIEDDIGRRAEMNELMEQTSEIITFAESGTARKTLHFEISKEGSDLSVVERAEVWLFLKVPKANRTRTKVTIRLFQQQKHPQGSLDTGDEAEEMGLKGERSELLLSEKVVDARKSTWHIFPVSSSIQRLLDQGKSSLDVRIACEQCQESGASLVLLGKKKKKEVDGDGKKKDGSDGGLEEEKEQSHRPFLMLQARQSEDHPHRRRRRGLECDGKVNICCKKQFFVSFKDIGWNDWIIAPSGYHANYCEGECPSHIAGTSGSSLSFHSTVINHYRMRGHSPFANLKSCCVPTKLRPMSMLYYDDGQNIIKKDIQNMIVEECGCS
In short: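 −338FSHβ-Luc stably transfected LβT2 cells, 5 × 10^4 cells/well, plated 24 h, then given activin A (0.2 nM) with compound at 0.4–100 µM (in DMSO) or Fst288 0.05–4 nM as control, 6 h at 37 °C in serum-free, phenol red-free DMEM-F12. Cells lysed, luciferase activity read; IC50 from sigmoidal variable-slope fit; means ± SD.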

[1] = Cytotoxicity against mouse LbetaT2 cells assessed as reduction in cell viability at 100 uM after 24 hrs by MTT assay; assay type: functional
In short: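 LβT2 gonadotrope cells seeded 5 × 10^4/well, grown 24 h in DMEM-F12 with 5% FBS and […] D-glucose, then exposed to compound at 10 or 100 µM in growth medium for 24 h. MTT added for a further 2–3 h; absorbance at 490 nm as viability.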

[2] = Solubility of the compound in cell growth medium up to 200 uM after 24 hrs by upright light microscopy; assay type: physicochemical
In short: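 Compound from 50 mM DMSO stock diluted to 200 µM final in DMEM-F12 with 5% FBS, 1% penicillin/streptomycin, […] D-glucose, held 24 h; precipitate checked visually under upright light microscope.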

[3] = molecular target: T2, Inhibin beta A chain (Mus musculus) (UniProt Q04998); assay: Inhibition of activin A stimulated 4 day old CD1 mouse ovarian cell proliferation at 200 uM for 4 days by BrdU assay
T2 sequence (whole entry): T1 sequence (Q04998 whole entry)
In short: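 Ovaries from 4-day-old CD1 mice cultured on membrane inserts in DMEM/F12 with 0.03% BSA with 1 nM activin A plus compound at 200 µM (DMSO control; Fst288 4 nM or inhibin A 8 nM references) for 4 days, then 10 µM BrdU for 24 h. Genomic DNA (150 ng) denatured, dot-blotted, probed with anti-BrdU, ECL, densitometry; three independent experiments; ANOVA/Tukey.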

HepG2 = assay: […] in human HepG2 cells assessed as cell viability after 96 hrs by MTT assay; assay type: functional, cell-based; settings: HepG2, 96 h
In short: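 HepG2 cells (5 × 10^4/well) treated with 1 nM activin A alone (DMSO solvent control) or with compound 1.6–200 µM or Fst288 0.5–8 nM, 96 h at 37 °C in DMEM with 0.2% FBS, pyruvate, glutamine. MTT added 0.5–1 h for viability as reversal of activin-induced apoptosis; IC50 from sigmoidal variable-slope fit; means ± SD.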

Mus musculus [4] = assay: Toxicity in ovariectomized CD1 mouse assessed as liver and kidney histopathology at 60 mg/kg, sc twice daily for 2 days; assay type: organism-based; settings: in vivo, 48 h
In short: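 Ovariectomized CD1 mice given vehicle or 60 mg/kg subcutaneously, 4 doses over 2 days; kidney and liver fixed in Modified Davidson's fixative 5 days at 4 °C, paraffin-embedded, H&E stained for histopathology.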

[5] = molecular target: T3, Inhibin beta A chain (Homo sapiens) (UniProt P08476); assay: Inhibition of interaction of activin A (unknown origin)/ActRIIA-ECD complex with ALK4-ECD-Fc at 25 uM after 120 secs by competitive binding/ Blitz binding assay
T3 sequence (whole entry): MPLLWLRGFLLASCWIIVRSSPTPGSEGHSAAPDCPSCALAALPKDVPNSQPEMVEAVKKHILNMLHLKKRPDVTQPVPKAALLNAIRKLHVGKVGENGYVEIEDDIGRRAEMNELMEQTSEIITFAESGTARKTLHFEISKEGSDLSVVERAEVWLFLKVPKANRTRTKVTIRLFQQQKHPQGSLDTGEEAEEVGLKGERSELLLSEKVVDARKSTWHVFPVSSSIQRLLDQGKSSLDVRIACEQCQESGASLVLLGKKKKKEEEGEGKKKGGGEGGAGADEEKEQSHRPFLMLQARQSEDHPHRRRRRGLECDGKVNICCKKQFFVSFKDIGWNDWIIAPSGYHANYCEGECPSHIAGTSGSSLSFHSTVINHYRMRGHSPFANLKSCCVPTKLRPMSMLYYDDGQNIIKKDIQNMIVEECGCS
In short: (§1)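 ALK4-ECD-Fc (50 ng/mL) captured on a protein A biosensor for 120 s, then dipped into activin A/ActRIIA-ECD premixed 1:2 molar, 1.6 µM final in PBS, with solvent or compound at 0.4, 1.6, 6.25 or 25 µM; 120 s association, 120 s dissociation in PBS; wavelength shift monitored by Blitz.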

Mus musculus [6] = assay: Toxicity in ovariectomized CD1 mouse assessed as change in behavior at 60 mg/kg, sc twice daily for 2 days; assay type: organism-based; settings: in vivo, 48 h
In short: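 Ovariectomized 12-week-old CD1 mice given subcutaneous compound twice daily for 2 days (4 doses); behaviour observed after injection.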

[7] = molecular target: Growth/differentiation factor 8 (Homo sapiens) (UniProt O14793); assay: Inhibition of interaction of myostatin (unknown origin)/ActRIIA-ECD complex with ALK4-ECD-Fc at 25 uM after 120 secs by competitive binding/ Blitz binding assay
In short: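 Blitz biolayer assay: ALK4-ECD-Fc (50 ng/mL) captured on protein A biosensor 120 s, exposed to myostatin/ActRIIA-ECD premixed 1:2 molar at 1.6 µM final in PBS with solvent or compound at 25 µM; 120 s association, 120 s dissociation; real-time wavelength shift.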

[8] = molecular target: T3, Inhibin beta A chain (Homo sapiens); assay: Inhibition of interaction of activin A (unknown origin) with ActRIIA-ECD complex at 25 uM after 120 secs by competitive binding/ Blitz binding assay
In short: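 Protein A biosensor (Blitz, dip-and-read) loaded with ActRIIA-ECD-Fc; activin A at 1.6 µM final, with solvent or compound at 25 µM, 120 s association and 120 s dissociation in PBS; real-time wavelength shift recorded.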

Mus musculus [9] = assay: Inhibition of activin - stimulated serum FSH level in ovariectomized CD1 mouse at 60 mg/kg, sc by ELISA (reference value: 100%); assay type: functional
In short: (§2)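 Ovariectomized 12-week-old CD1 mice dosed subcutaneously twice daily for 2 days (4 doses); vehicle TBS or DMSO; Fst288 200 µg/kg for 3 doses as reference. Serum then collected, stored −20 °C, FSH measured by ELISA (sensitivity 0.35 mIU/mL, read 450 nm); vehicle mean set to 100%. 5–7 mice per group, 10 controls; one-way ANOVA with Tukey.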

[10] = molecular target: T3, Inhibin beta A chain (Homo sapiens); assay: Inhibition of interaction of activin A (unknown origin)/ActRIIA-ECD complex with ALK4-ECD-Fc after 120 secs by competitive binding/ Blitz binding assay; in short: as §1
Mus musculus [11] = assay: Inhibition of activin - stimulated serum FSH level in ovariectomized CD1 mouse at 15 mg/kg, sc by ELISA (reference value: 100%); assay type: functional, organism-based; in short: as §2
Mus musculus [12] = assay: Inhibition of activin - stimulated serum FSH level in ovariectomized CD1 mouse at 30 mg/kg, sc by ELISA (reference value: 100%); assay type: functional; in short: as §2
[13] = molecular target: T4, Growth/differentiation factor 8 (Mus musculus, UniProt O08689); assay: Antagonist activity at myostatin in mouse LbetaT2 cells transfected with -338 promoter region of FSHbeta gene conjugated to luciferase reporter assessed as inhibition of FSHbeta promoter activation by luciferase assay; assay type: cell-based
T4 sequence (O08689 whole entry): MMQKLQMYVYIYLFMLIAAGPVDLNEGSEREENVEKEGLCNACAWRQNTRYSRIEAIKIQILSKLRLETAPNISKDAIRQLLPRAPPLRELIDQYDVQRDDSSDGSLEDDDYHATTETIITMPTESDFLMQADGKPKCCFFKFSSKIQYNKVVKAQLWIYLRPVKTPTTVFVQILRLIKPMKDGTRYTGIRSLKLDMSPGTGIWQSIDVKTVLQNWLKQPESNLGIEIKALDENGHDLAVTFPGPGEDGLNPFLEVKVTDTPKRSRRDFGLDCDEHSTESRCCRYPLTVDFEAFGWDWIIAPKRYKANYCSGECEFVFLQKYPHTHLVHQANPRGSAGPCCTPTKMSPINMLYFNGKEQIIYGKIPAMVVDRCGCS
In short: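 Stable −338FSHβ-Luc LβT2 cells were plated at 5 × 10^4/well. They were stimulated with myostatin (0.2 nM) plus DMSO solvent control, or with compound at 0.8–100 µM, for 6 h at 37 °C in serum-free, phenol red-free DMEM-F12. Cells were lysed for luciferase readout. Runs were in triplicate across three experiments, and IC50 came from a sigmoidal variable-slope fit, reported as mean ± SD.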

O=C(N[C@H](Cc1ccc2c(c1)OCO2)C(=O)N[C@@H](Cc1c[nH]c2ccccc12)C(=O)O)c1ccccc1
IC50 (Inhibin beta A chain): > 100 µM
inhibition at 100 µM [1]: < 20%
solubility [2]: soluble

CC(C)(O)C#Cc1ccc(CN2CCC[C@@H](CCC(=O)N3CCOCC3)C2)s1
IC50 (Inhibin beta A chain): 4.42 µM
inhibition at 100 µM [1]: < 20%
solubility [2]: soluble
inhibition [3]: Active
IC50 (HepG2): 23.2 µM

CCCn1ncc(CN2CCN(CCCc3ccccc3)[C@@H](CCO)C2)c1C
IC50 (Inhibin beta A chain): > 100 µM
inhibition at 100 µM [1]: < 20%
solubility [2]: soluble

CCn1c(-c2cccnc2)nc2cc(NC(=O)COC)cc(C(=O)NCc3ccccc3)c21
Activity (Mus musculus [4]): Non-toxic
Activity [5]: Active
IC50 (Inhibin beta A chain): 3.67 µM
Activity (Mus musculus [6]): Non-toxic
Activity [7]: inactive
Activity [8]: inactive
inhibition at 100 µM [1]: < 20%
inhibition in vivo at 60 mg/kg (Mus musculus [9]): 70%
solubility [2]: soluble
inhibition [10]: Dose-dependent effect
Activity (Mus musculus [11]): inactive
inhibition [3]: Active
IC50 (HepG2): 12.1 µM
inhibition in vivo at 30 mg/kg (Mus musculus [12]): 70%
IC50 [13]: 47.9 µM

O=C1CC[C@](CCC(=O)N2CCC([C@@H](O)c3cccnc3)CC2)(Cc2cccc3ccccc23)N1
IC50 (Inhibin beta A chain): 23.6 µM
inhibition at 100 µM [1]: < 20%
solubility [2]: soluble
IC50 (HepG2): > 200 µM

Cn1cc(CN2C[C@H](OCc3cccnc3)CN(Cc3ccc(C#CC(C)(C)O)cc3)CC2=O)cn1
IC50 (Inhibin beta A chain): 4.25 µM
inhibition at 100 µM [1]: < 20%
solubility [2]: soluble
IC50 (HepG2): 43.9 µM

O=C(NCc1ccccc1)c1nn(CCO)c2c1CN(C1CCCC1)CC2
IC50 (Inhibin beta A chain): > 100 µM
inhibition at 100 µM [1]: < 20%
solubility [2]: soluble

COc1ccc(OC[C@@H](O)CN2CCC(O)CC2)c(CNCCc2cccnc2)c1
IC50 (Inhibin beta A chain): 4.18 µM
inhibition at 100 µM [1]: < 20%
solubility [2]: soluble
IC50 (HepG2): 47.3 µM

Cc1n[nH]c(O)c1C(c1ccc(-c2ccccc2C(=O)O)o1)c1c(C)n[nH]c1O
IC50 (Inhibin beta A chain): > 100 µM
inhibition at 100 µM [1]: < 20%
solubility [2]: soluble

COc1cccc(CO[C@H]2CN(CCc3ccccc3)C(=O)CN(C(=O)[C@@H]3CNC(=O)C3)C2)c1
IC50 (Inhibin beta A chain): > 100 µM
inhibition at 100 µM [1]: < 20%
solubility [2]: soluble

O=C(NCc1cccc(F)c1)[C@@H]1CCC(=O)N(CCCN2CCCC2=O)C1
IC50 (Inhibin beta A chain): > 100 µM
inhibition at 100 µM [1]: < 20%
solubility [2]: soluble
